The results in this text go back to ChEMBL document CHEMBL1124160, “Synthetic aci-reductones: 3,4-dihydroxy-2H-1-benzopyran-2-ones and their cis- and trans-4a,5,6,7,8,8a-hexahydro diastereomers. Antiaggregatory, antilipidemic, and redox properties compared to those of the 4-substituted 2-hydroxytetronic acids” (J Med Chem, 1988).

Common to all, as to format: functional, organism-based
The species named for test [1] is Homo sapiens. As to the kind of experiment: Inhibition of U-46,619 induced human platelet aggregation. Put shortly: (§1)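 Human platelet-rich plasma from drug-free volunteers (no medication ≥10 days). Compounds prepared fresh in N2-deoxygenated 10 mM sodium phosphate/0.9% NaCl pH 7.4 (one in DMSO, final 0.14%), added 1 min before inducer: ADP 1–5 μM, AA 0.2–1 mM or U46619 0.3–0.5 μM. Turbidometric aggregometry; IC50 from light-transmittance amplitude at 6 min (ADP, secondary wave) or 4 min (AA, U46619); mean ± SEM over donors.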

The species entered for test [2] is Homo sapiens. As to the kind of experiment: Inhibition of U-46,619 induced serotonin secretion. The method in brief: (§2)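 Platelets in human platelet-rich plasma prelabeled with [14C]serotonin; dense-granule secretion read as released radioactivity. Compounds in deoxygenated 10 mM sodium phosphate/0.9% NaCl pH 7.4, given 1 min before ADP (1–5 μM), AA (0.2–1 mM) or U46619 (0.3–0.5 μM). Top drug levels 4000–5000 μM; mean ± SEM across donors.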

For test [3], the species on record is Homo sapiens. As to the kind of experiment: Inhibition of adenosine diphosphate (ADP) induced human platelet aggregation. Put shortly:
as §1

For test [4], the species on record is Homo sapiens. The test can be described thus: Inhibition of adenosine diphosphate (ADP) induced serotonin secretion. Put shortly: as §2
Test [5] is filed under the species Homo sapiens. As to the kind of experiment: Inhibition of arachidonic acid (AA) induced human platelet aggregation. The method in brief: as §1
Test [6] is filed under the species Homo sapiens. As to the kind of experiment: Inhibition of arachidonic acid (AA) induced serotonin secretion. The method in brief:
as §2

Test [7] is filed under the species Homo sapiens. The test can be described thus: Inhibition of U-46,619 induced serotonin secretion; c=No response. The method in brief:
as §2

As to `O=c1c(O)c(O)oc2ccc(O)cc12`, the IC50 is greater than 4000 µM in the test filed under Homo sapiens [1]; greater than 4000 µM in the test listed under Homo sapiens [2]; 1420 µM in the test listed under Homo sapiens [3]; 1520 µM in the test filed under Homo sapiens [4]; 3510 µM in the test listed under Homo sapiens [5]; 3410 µM in the test filed under Homo sapiens [6].

For `O=C1C(O)=C(O)OC1c1ccc(Cl)cc1` (configuration not stated), the 50% inhibitory concentration (IC50) was greater than 4000 µM in the test listed under Homo sapiens [1]; greater than 4000 µM in the test filed under Homo sapiens [2]; 1090 µM in the test listed under Homo sapiens [3]; 1210 µM in the test filed under Homo sapiens [4]; greater than 4000 µM in the test listed under Homo sapiens [5]; greater than 4000 µM in the test listed under Homo sapiens [6].

With `O=C1C(O)=C(O)OC12CCCCC2`, the IC50 in the test listed under Homo sapiens [1] is greater than 4000 µM; in the test filed under Homo sapiens [2], greater than 4000 µM; in the test filed under Homo sapiens [3], greater than 3300 µM; in the test filed under Homo sapiens [4] it was greater than 3000 µM; in the test filed under Homo sapiens [5], greater than 4000 µM; in the test listed under Homo sapiens [6], greater than 4000 µM.

For the compound `CC(C)(Oc1ccc(Cl)cc1)C(=O)O` [CLOFIBRIC ACID], the concentration for half-maximal inhibition (IC50) in the test listed under Homo sapiens [1] was greater than 4000 µM; in the test listed under Homo sapiens [2], 3080 µM; in the test listed under Homo sapiens [5], greater than 3200 µM; in the test filed under Homo sapiens [6], greater than 3500 µM.

Take `COc1ccc2c(c1)c(CC(=O)O)c(C)n2C(=O)c1ccc(Cl)cc1` [INDOMETHACIN]: the IC50 is 0.8 µM in the test filed under Homo sapiens [3], 0.7 µM in the test listed under Homo sapiens [4], 1 µM in the test listed under Homo sapiens [5] and 1 µM in the test listed under Homo sapiens [6].

As for `O=C1C(O)=C(O)OC2CCCC[C@H]12` (some centres not stated), the IC50 in the test filed under Homo sapiens [1] was 3090 µM; in the test filed under Homo sapiens [7], “Not Active”; in the test filed under Homo sapiens [3], 481 µM; in the test listed under Homo sapiens [4], 492 µM; in the test listed under Homo sapiens [5] it was greater than 4000 µM; in the test listed under Homo sapiens [6], greater than 4000 µM.

For the compound `O=c1c(O)c(O)oc2cc3c(cc12)OCO3`, the IC50 was 1110 µM in the test filed under Homo sapiens [1]; 744 µM in the test filed under Homo sapiens [2]; 426 µM in the test listed under Homo sapiens [3]; 389 µM in the test filed under Homo sapiens [4]; 3980 µM in the test filed under Homo sapiens [5]; 1550 µM in the test listed under Homo sapiens [6].

In the case of `CC(=O)Oc1ccccc1C(=O)O` [ASPIRIN], the IC50 was 59 µM in the test listed under Homo sapiens [3], 50 µM in the test filed under Homo sapiens [4], 89 µM in the test filed under Homo sapiens [5] and 95 µM in the test filed under Homo sapiens [6].

With `O=C1C(O)=C(O)OC2CCCCC12` (configuration not stated), the IC50 in the test filed under Homo sapiens [1] is greater than 4000 µM; in the test filed under Homo sapiens [2], greater than 4000 µM; in the test listed under Homo sapiens [3] it was 447 µM; in the test listed under Homo sapiens [4], 406 µM; in the test listed under Homo sapiens [5], greater than 4000 µM; in the test filed under Homo sapiens [6], greater than 4000 µM.

Regarding `CC(C)(C)c1cc2oc(O)c(O)c(=O)c2cc1O`, the half-inhibitory concentration (IC50) in the test listed under Homo sapiens [1] was greater than 4000 µM; in the test listed under Homo sapiens [2], greater than 4000 µM; in the test filed under Homo sapiens [3], 1640 µM; in the test listed under Homo sapiens [4] it was 2180 µM; in the test filed under Homo sapiens [5] it was greater than 4000 µM; in the test listed under Homo sapiens [6] it was greater than 4000 µM.

In the case of `O=c1c(O)c(O)oc2ccccc12`, the IC50 amounted to 3410 µM in the test filed under Homo sapiens [1]; 3980 µM in the test listed under Homo sapiens [2]; 531 µM in the test listed under Homo sapiens [3]; 472 µM in the test listed under Homo sapiens [4]; 561 µM in the test filed under Homo sapiens [5]; 925 µM in the test filed under Homo sapiens [6].

As for `O=c1c(O)c(O)oc2ccc(Cl)cc12`, the concentration for half-maximal inhibition (IC50) in the test listed under Homo sapiens [1] stood at 1400 µM; in the test listed under Homo sapiens [3] it was 498 µM; in the test filed under Homo sapiens [4], 513 µM; in the test listed under Homo sapiens [5], 780 µM; in the test listed under Homo sapiens [6] it was 1130 µM.

Take `O=c1c(O)c(O)oc2ccc(-c3ccccc3)cc12`: the IC50 in the test filed under Homo sapiens [1] stood at 422 µM; in the test listed under Homo sapiens [2] it was 345 µM; in the test filed under Homo sapiens [3], 522 µM; in the test filed under Homo sapiens [4], 450 µM; in the test listed under Homo sapiens [5] it was 253 µM; in the test listed under Homo sapiens [6], 407 µM.

As for `O=C1C(O)=C(O)OC12CCCC2`, the IC50 in the test filed under Homo sapiens [1], in the test listed under Homo sapiens [2], in the test listed under Homo sapiens [3], in the test filed under Homo sapiens [4], in the test filed under Homo sapiens [5] and in the test listed under Homo sapiens [6] was greater than 4000 µM each time.

By IC50 is commonly meant the point on the concentration scale where inhibition reaches its midpoint. A lower IC50 goes with greater potency.
